{"source": "ChEMBL document CHEMBL2203086", "about": "“Structure-Based Discovery of a Novel Pentamidine-Related Inhibitor of the Calcium-Binding Protein S100B” (ACS Med Chem Lett, 2012)", "key": {"[1]": {"test": "Binding affinity to rat/bovine recombinant S100B expressed in Escherichia coli [HMS174(DE3)strain] by NMR spectroscopy"}, "[2]": {"test": "Destabilization of rat/bovine S100B assessed as change in melting temperature by differential scanning calorimetry", "outline": "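DSC on S100B dialyzed into 5 mM HEPES pH 7.2, 15 mM NaCl, 10 mM CaCl2, 0.5 mM TCEP, at 40-50 µM per monomer. Compound prepared in dialysis buffer, 200 µM final. Buffer reference scans subtracted and data normalized to protein concentration. Apparent Tm taken from peak maxima, compared against ligand-free S100B.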"}, "[3]": {"test_system": "Malme-3M", "test": "Growth inhibition of human MALME-3M cells transfected with S100B siRNA after 4 days by SYBR green assay", "format": "functional, cell-based", "conditions": "for pIC50: Homo sapiens, Malme-3M, 96 h, read-out: IC50; call rule not given here", "outline": "(§1)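 MALME-3M melanoma cells, stable hairpin-vector lines with scrambled control siRNA (high S100B) or S100B knockdown siRNA (clone #7), grown in IMDM with 20% FBS, neomycin omitted during assay. Seeded in 384-well plates and grown 24 h at 37 °C, 5% CO2. Compound added, DMSO in controls, then 4 days incubation. Lysed with 1.2% Igepal plus SYBR Green I (1:10,000) for 24 h. Fluorescence read at 485/520 nm as a DNA/cell-number measure, and IC50 derived.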"}, "[4]": {"test_system": "Malme-3M", "test": "Growth inhibition of human MALME-3M cells overexpressing calcium-binding protein S100B after 4 days by SYBR green assay", "format": "functional, cell-based", "conditions": "for pIC50: Homo sapiens, Malme-3M, 96 h, read-out: IC50", "outline": "as §1"}, "[5]": {"test": "Binding affinity to rat/bovine recombinant S100B at weaker site expressed in Escherichia coli [HMS174(DE3)strain] by NMR spectroscopy"}, "[6]": {"test": "Binding affinity to rat/bovine recombinant S100B at tight site expressed in Escherichia coli [HMS174(DE3)strain] by NMR spectroscopy"}}, "note": "pIC50, pKd: −log10 of the molar value."}
{"smiles": "N=C(N)c1ccc(OCCCCCCCOc2ccc(C(=N)N)cc2)cc1", "note": "[HEPTAMIDINE]", "values": [{"measurement": "pKd", "setting": "[1]; read-out: Kd", "value": 5.16}, {"measurement": "ΔTm", "setting": "[2]", "value": 18.3, "unit": "°C"}, {"measurement": "pIC50", "setting": "[3]", "value": 5.17}, {"measurement": "pIC50", "setting": "[4]", "value": 5.38}]}
{"smiles": "N=C(N)c1ccc(OCCCCCCOc2ccc(C(=N)N)cc2)cc1", "note": "[HEXAMIDINE]", "values": [{"measurement": "Kd", "setting": "[1]", "value": "Not Active"}, {"measurement": "IC50", "setting": "[3]; malme-3m", "value": "Not Active"}, {"measurement": "IC50", "setting": "[4]; malme-3m", "value": "Not Active"}]}
{"smiles": "N=C(N)c1ccc(OCCCCCOc2ccc(C(=N)N)cc2)cc1", "note": "[PENTAMIDINE]", "values": [{"measurement": "ΔTm", "setting": "[2]", "value": 1, "unit": "°C"}, {"measurement": "pKd", "setting": "[5]", "value": 4.40}, {"measurement": "pKd", "setting": "[6]", "value": 6.89}, {"measurement": "pIC50", "setting": "[3]", "value": 4.91}, {"measurement": "pIC50", "setting": "[4]", "value": 4.99}]}
